The viability is a read-out of living cells in per cent, often relative to untreated cells. What is called inhibition is the relative decrease from the control value, in per cent.

Test [1] can be described thus: SK-BR-3 cell growth inhibitors, pilot screen, 24 h, human (AID 572;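 active = viability at or below 10% of carrier control in both of two separate runs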;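 note: compound exposure lasted between 18 and 24 h rather than exactly 24 h; 100% = carrier-treated control wells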). The following applies: SK-BR-3 viability, CellTiter-Glo luminescence, at 10 µM, stronger effect = lower value. On the technique in general: In ATP-based viability assays light output follows the ATP content of the culture.
Test [2] is described as follows: HUVEC growth inhibition – cell-based, human, primary screen (AID 575;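 active = viability at or below 30% in both replicate assays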;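 note: 100% = median of untreated cell wells with 0.1% DMSO on each plate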). Conditions: HUVEC proliferation, CellTiter-Glo luminescence, 72 h; at 10 µM; stronger effect = lower value. The essentials:
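Test system: primary human umbilical vein endothelial cells. Quantity: 1250 cells/well. Compound: single 10 µM dose, 0.1% DMSO, from 5x medium stock. Timing: 72 h treatment at 37 °C. Detection: ATP-based CellTiter-Glo luminescent read. Benchmarks: vehicle and MePR control wells. Format: 384-well plates coated with collagen.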

Test [3] can be described thus: growth inhibitors of H69AR lung tumor, primary screen, human, duplicate replicates (AID 580;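 active = viability at or under a set limit in both replicates, limit being median viability minus 3 SD, cut at about 48% in these data, passing the limit was not always enough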;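 note: 100% = mean luminescence of untreated wells and 0% = no signal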). The following applies: H69AR lung tumor cells viability, ATP luminescence, 72 h; at 10 µM; stronger effect = lower value.
Test [4] can be described thus: reversal of MRP1-mediated doxorubicin resistance, pilot screen, H69AR cells, doxorubicin co-treatment (AID 601;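 active = viability loss from added drug above about 55%, and viability with drug at most 40%, in both replicates, limit read from the data, passing the limit was not always enough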). Conditions: CellTiter-Glo, 72 h, at 10 µM; for differential viability (reversal): stronger effect = higher value.
Test [5] is described as follows: 384-well plate pilot, post-Golgi transport modulator project, inhibition of yeast transport mutant growth (AID 636; in the data active = inhibition above about 31%). Conditions: absorbance 615 nm, about 18 h, stronger effect = higher value.
The nature of test [6]: growth suppression of yeast trafficking mutant, preliminary HTS, modulators of trafficking downstream of Golgi apparatus project, 1536-format plate, OD 615 nm (AID 637). The following applies: yeast transport mutant growth, absorbance 615 nm, 18 h; stronger effect = higher value.
The mark [7] stands for this setting: H69AR cells + 2 uM doxorubicin, measured here: viability with 2 uM doxorubicin, stronger effect = lower value.
Where [8] appears, read: H69AR cells, compound alone cytotoxicity.

Activity calls are given as the source filed them. Cut-off read from the data, not from the text of the source, unless noted: active = inhibition above about 30%; inactive = the rest.

For the compound `CCOC(=O)c1cc2sc(C)cc2n1CC(=O)Nc1cccc(C)c1C`, the viability is 90% (inactive) in test [1]; 99.2% (inactive) in test [2]; 91.2% (inactive) in test [3]; 94.2% in test [4] (setting [7]); 91.2% in test [4] (setting [8]). Also, the differential viability (reversal) in test [4] (H69AR cells + 2 uM doxorubicin) was -3.05% (inactive). Moreover, the inhibition was -5.81% (inactive) in test [5] and -5.82% (inactive) in test [6].
As for `CCOC(=O)Cc1csc(/C(=N/O)C(N)=O)n1`, the viability in test [1] was 94% (inactive); in test [2], 94.7% (inactive); in test [3] it was 92.6% (inactive); in test [4] (setting [7]), 97.1%; in test [4] (setting [8]) it was 92.6%. In addition, the differential viability (reversal) in test [4] (H69AR cells + 2 uM doxorubicin) is -4.43% (inactive). Moreover, the inhibition in test [5] is -1.82% (inactive); in test [6], -5.41% (inactive).
`CC(C)OC(=O)C(C)(C)Oc1ccc(C(=O)c2ccc(Cl)cc2)cc1`: the viability in test [1] was 88% (inactive); in test [2] it was 90.1% (inactive); in test [3], 103% (inactive); in test [4] (setting [7]) it was 94.5%; in test [4] (setting [8]), 103%. In addition, in test [4] (H69AR cells + 2 uM doxorubicin), the differential viability (reversal) is 8.95% (inactive). Further, the inhibition in test [5] was 0.78% (inactive); in test [6], -7.67% (inactive).
As for `CCN(CC)C(c1ccc(C)cc1)c1nnnn1C1CCCCC1` (stereo unspecified), the viability in test [1] was 64% (inactive); in test [2], 102% (inactive); in test [3], 75.5% (inactive); in test [4] (setting [7]) it was 68.5%; in test [4] (setting [8]), 75.5%. Further, the differential viability (reversal) in test [4] (H69AR cells + 2 uM doxorubicin) is 7% (inactive). Besides, the results for the inhibition in test [5] and in test [6] were -6.13% (inactive) and -4.73% (inactive), respectively.
For the compound `COc1ccccc1-n1c(SCC(=O)NC(C)(C)C)nnc1-c1ccco1`, the viability was 82% (inactive) in test [1]; 104% (inactive) in test [2]; 96.1% (inactive) in test [3]; 111% in test [4] (setting [7]); 96.1% in test [4] (setting [8]). The differential viability (reversal) in test [4] (H69AR cells + 2 uM doxorubicin) is -15.2% (inactive). Further, the inhibition is -4.79% (inactive) in test [5] and -3.45% (inactive) in test [6].
Turning to `Cc1cccc(N2C(=O)CC(N(C(=O)c3ccco3)c3cccc(C)c3)C2=O)c1` (stereo unspecified), the viability is 104% (inactive) in test [1]; 98.8% (inactive) in test [2]; 98.5% (inactive) in test [3]; 102% in test [4] (setting [7]); 98.5% in test [4] (setting [8]). Besides, the differential viability (reversal) in test [4] (H69AR cells + 2 uM doxorubicin) is -3.33% (inactive). Also, the inhibition in test [5] is 0% (inactive); in test [6], 6.13% (inactive).
Regarding `O=C(CSCc1cccs1)N1CCCC1`, the viability in test [1] was 115% (inactive); in test [2], 93.6% (inactive); in test [3], 104% (inactive); in test [4] (setting [7]) it was 90.6%; in test [4] (setting [8]), 104%. The differential viability (reversal) in test [4] (H69AR cells + 2 uM doxorubicin) was 13.8% (inactive). The inhibition was -0.91% (inactive) in test [5] and 5.41% (inactive) in test [6].
As to `Cc1cc(C)n(CC(=O)O)n1`, the viability in test [1] is 88% (inactive); in test [2], 106% (inactive); in test [3], 88.4% (inactive); in test [4] (setting [7]) it was 107%; in test [4] (setting [8]), 88.4%. The differential viability (reversal) in test [4] (H69AR cells + 2 uM doxorubicin) was -18.8% (inactive). The inhibition in test [5] was -7.7% (inactive); in test [6], -1.45% (inactive).
Consider `CC(=O)Nc1nnc(S(N)(=O)=O)s1`, for which the viability in test [1] was 95% (inactive); in test [2], 88.7% (inactive); in test [3], 109% (inactive); in test [4] (setting [7]), 84.6%; in test [4] (setting [8]) it was 109%. Besides, the differential viability (reversal) in test [4] (H69AR cells + 2 uM doxorubicin) is 24.6% (inactive). Besides, the inhibition was -1.82% (inactive) in test [5] and 3.33% (inactive) in test [6].
In the case of `Cc1cc(=O)n2nc(N3CCCC(C(=O)N4CCN(C)CC4)C3)sc2n1` (stereo unspecified), the viability in test [1] is 110% (inactive); in test [2], 101% (inactive); in test [3], 95.7% (inactive); in test [4] (setting [7]), 88.7%; in test [4] (setting [8]) it was 95.7%. Besides, the differential viability (reversal) in test [4] (H69AR cells + 2 uM doxorubicin) was 7.05% (inactive). Moreover, the values for the inhibition in test [5] and in test [6] were -5.81% (inactive) and -5.09% (inactive), respectively.
As to `COc1ccc(-c2ccc(-c3nnn(CC(C)=O)n3)cc2)cc1`, the viability was 118% (inactive) in test [1]; 105% (inactive) in test [2]; 76.9% (inactive) in test [3]; 73.6% in test [4] (setting [7]); 76.9% in test [4] (setting [8]). In test [4] (H69AR cells + 2 uM doxorubicin), the differential viability (reversal) was 3.31% (inactive). The inhibition in test [5] was -4.16% (inactive); in test [6], -9.02% (inactive).
As to `Cn1c(C(=O)OCC(=O)NCC2CCCO2)cc2sccc21` (stereo unspecified), the viability in test [1] is 85% (inactive); in test [2] it was 113% (inactive); in test [3], 92.7% (inactive); in test [4] (setting [7]) it was 89.6%; in test [4] (setting [8]) it was 92.7%. The differential viability (reversal) in test [4] (H69AR cells + 2 uM doxorubicin) was 3.19% (inactive). The results for the inhibition in test [5] and in test [6] were -9.04% (inactive) and 2.9% (inactive), respectively.

The values above are taken from PubChem BioAssay.
